Results from different studies.
FLT3 autoinhibited: Receptor-type tyrosine-protein kinase FLT3, autoinhibited (FLT3, Homo sapiens, UniProt P36888)
FLT3 D835V: Receptor-type tyrosine-protein kinase FLT3 (FLT3, Homo sapiens, UniProt P36888, D835V)
FLT3: Receptor-type tyrosine-protein kinase FLT3 (FLT3, Homo sapiens, UniProt P36888)
FLT3 R834Q: Receptor-type tyrosine-protein kinase FLT3 (FLT3, Homo sapiens, UniProt P36888, R834Q)
FLT3 D835H: Receptor-type tyrosine-protein kinase FLT3 (FLT3, Homo sapiens, UniProt P36888, D835H)
FLT3 K663Q: Receptor-type tyrosine-protein kinase FLT3 (FLT3, Homo sapiens, UniProt P36888, K663Q)
FLT3 ITD: Receptor-type tyrosine-protein kinase FLT3 (FLT3, Homo sapiens, UniProt P36888, ITD)
FLT3 D835Y: Receptor-type tyrosine-protein kinase FLT3 (FLT3, Homo sapiens, UniProt P36888, D835Y)
FLT3 N841I: Receptor-type tyrosine-protein kinase FLT3 (FLT3, Homo sapiens, UniProt P36888, N841I)

For `O=C(c1ccc(Nc2ncc(Cl)c(-c3cc4ccccc4s3)n2)cc1)N1CCC(N2CCCC2)CC1`, the remaining binding was 27% (FLT3 autoinhibited; binding; competition with immobilised ligand; 1 µM).
With `CN(CCCC(F)(F)F)c1nccc(-c2cnn3ncccc23)n1` the remaining binding was 84% (FLT3 D835V; binding; 1 µM).
`O=C(NCCCN1CCOCC1)c1ccc(Nc2ncc(Cl)c(-c3ccc(Cl)s3)n2)cc1` gave a remaining binding of 7.7% (FLT3; binding; competition with immobilised ligand; 1 µM).
`C[C@H]1CCN(c2nccc(-c3cnn4ncccc34)n2)C1` gave a remaining binding of 71% (FLT3 R834Q; binding; 1 µM).
With `O=C(NCCCN1CCOCC1)c1ccc(Nc2nccc(-c3cc4ccccc4s3)n2)cc1` the remaining binding was 3.4% (FLT3 D835V; binding; competition with immobilised ligand; 1 µM).
With `Cc1noc([C@H]2C[C@@H](c3ccc(C(F)(F)F)cc3)CN(C(=O)N3CCS(=O)(=O)C3)C2)n1` the remaining binding was 100% (FLT3 D835H; cell-free assay; competition with immobilised ligand; 1 µM).
For `CN1CCN(c2ccc(Nc3nccc(-c4ccccc4)n3)cc2C(F)(F)F)CC1`, the remaining binding was 15% (FLT3 R834Q; binding; 10 µM).
The remaining binding of `CO[C@@H](C)c1c(Nc2ccc([C@H](N(C)C(=O)C3CCS(=O)(=O)CC3)C(F)(F)F)cc2)cnc2cc(Cl)nn12` is reported as 100% (FLT3 K663Q; cell-free assay; competition with immobilised ligand; 1 µM).
`O=C(c1ccc(Nc2nccc(-c3cc4ccccc4s3)n2)cc1)N1CCC(N2CCCC2)CC1` gave a remaining binding of 46% (FLT3 ITD; binding; competition with immobilised ligand; 1 µM).
With `CCN1CCN(Cc2ccc(C(=O)Nc3ccc(C)c(Oc4ccc5c(c4)CC(=O)N5)c3)cc2C(F)(F)F)CC1` the remaining binding was 100% (FLT3 D835H; binding; competition with immobilised ligand; 1 µM).
For `CN1CCN(c2ccc(Nc3nccc(-c4cccc([N+](=O)[O-])c4)n3)cc2C(F)(F)F)CC1`, the remaining binding was 3.7% (FLT3 R834Q; binding; 10 µM).
`CNCc1ccccc1-c1csc([C@H](C)Nc2nc(C)nc3cc(OC)c(OC)cc23)c1` gave a remaining binding of 99% (FLT3 ITD; cell-free assay; competition with immobilised ligand; 1 µM).
For `COc1ccnn2ncc(-c3ccnc(N(C)C)n3)c12`, the remaining binding was 78% (FLT3 autoinhibited; binding; 1 µM).
For `Cc1cnc(Nc2ccc(C(=O)N3CCC(N4CCCC4)CC3)cc2)nc1-c1cc2ccccc2s1`, the remaining binding was 3.6% (FLT3 D835Y; binding; competition with immobilised ligand; 1 µM).
With `CCS(=O)(=O)c1cc2cc(C[C@@](O)(CC(C)(C)c3ccc(F)cc3C(N)=O)C(F)(F)F)[nH]c2cn1` the remaining binding was 97% (FLT3; cell-free assay; competition with immobilised ligand; 1 µM).
The remaining binding of `O=C(NCC1CCOCC1)c1n[nH]cc1NC(=O)c1c(F)cccc1F` is reported as 100% (FLT3 D835V; binding; competition with immobilised ligand; 1 µM).
`COc1cnc(Nc2cccc(S(N)(=O)=O)c2)nc1N1CCN(c2ccccc2)C(=O)C1` gave a remaining binding of 42% (FLT3 D835V; binding; competition with immobilised ligand; 1 µM).
With `N[C@@H]1CCN(c2nccc(-c3cnn4ncccc34)n2)C1` the remaining binding was 79% (FLT3 N841I; binding; 1 µM).
`Nc1ncc2c(n1)-c1c([nH]c3ccc(C#CC4CC4)cc13)CCCC2` gave a remaining binding of 89% (FLT3 N841I; binding; competition with immobilised ligand; 1 µM).
The remaining binding of `C[C@@H]1CN(c2cc(-c3nn(C)c4ccc(OC5(C)CC5)cc34)ncn2)C[C@H](C)O1` is reported as 77% (FLT3 autoinhibited; cell-free assay; competition with immobilised ligand; 1 µM).
The remaining binding of `CC1CCCN1c1nccc(-c2cnn3ncccc23)n1` (stereo not shown) is reported as 100% (FLT3 K663Q; binding; 1 µM).
With `C=CC(=O)N1CCC(C(=O)NCC(=O)N2CCN(c3nc(-c4cnc(N)nc4C(F)F)nc(N4CCOCC4)n3)CC2)CC1` the remaining binding was 91% (FLT3; binding; competition with immobilised ligand; 1 µM).
The remaining binding of `O=C(Nc1c[nH]nc1C(=O)NC1CCNCC1)c1cc(F)cc(F)c1` is reported as 94% (FLT3 R834Q; binding; competition with immobilised ligand; 1 µM).
`c1cncc(-c2cccc(Nc3nccc(NC4CCCCC4)n3)c2)c1` gave a remaining binding of 1.1% (FLT3 K663Q; binding; competition with immobilised ligand; 10 µM).
With `C[C@@H](c1ccc(-n2cnc3c(N)ncnc32)cc1)N1CCc2nn(C)c(Cc3ccccc3)c2C1=O` the remaining binding was 100% (FLT3; binding; competition with immobilised ligand; 0.1 µM).
`Cc1cc(-n2nc(Cc3cc(F)cc(C(F)(F)F)c3)nc2C)ccc1C(N)=O` has a remaining binding of 100% (FLT3; cell-free assay; competition with immobilised ligand; 1 µM).
`CNC(=O)[C@@H]1CC[C@@H](n2c(-c3ccc4cnccc4c3)nc3ccc(C(=O)NCc4cccc(C(N)=O)c4)cc32)C1` has a remaining binding of 94% (FLT3 D835V; binding; competition with immobilised ligand; 1 µM).
`CCCOc1ccc([C@@H]2[C@@H](C(=O)O)[C@H](c3ccc4c(c3)OCO4)CN2CC(=O)Nc2c(CC)cccc2CC)cc1` has a remaining binding of 88% (FLT3 N841I; cell-free assay; competition with immobilised ligand; 1 µM).
For `COc1cnc(Nc2cccc(S(N)(=O)=O)c2)nc1N1CCN(c2ccccc2)CC1`, the remaining binding was 61% (FLT3 D835Y; binding; competition with immobilised ligand; 1 µM).
`O=C(c1ccc(Nc2ncc(Cl)c(-c3ccc(Cl)s3)n2)cc1)N1CCC(N2CCCC2)CC1` has a remaining binding of 1.9% (FLT3 D835V; binding; competition with immobilised ligand; 1 µM).
`CN(C)c1nccc(-c2cnn3ncccc23)n1` has a remaining binding of 100% (FLT3 autoinhibited; binding; 1 µM).
`CO[C@H]1CC[C@H](CNc2ccc(S(=O)(=O)NC(=O)c3ccc(N4CCN(CC5=C(c6ccc(Cl)cc6)CC(C)(C)CC5)CC4)cc3Oc3cnc4[nH]ccc4c3)cc2[N+](=O)[O-])CC1` gave a remaining binding of 100% (FLT3; cell-free assay; competition with immobilised ligand; 1 µM).
For `COc1ncc2cc3ccccc3nc2c1C#N`, the remaining binding was 100% (FLT3 D835V; cell-free assay; competition with immobilised ligand; 5 µM).
For `Cc1cnn2ncc(-c3ccnc(N(C)C)n3)c2c1`, the remaining binding was 100% (FLT3 N841I; binding; 1 µM).
